Screening data: PubChem BioAssay, several laboratories
Shown is part of a subset that was picked to be rich in hits.
TLR4 MyD88 comp: inhibitors of TLR4-MyD88 association in cells, primary screen, cell-based, HeLa CL3-4, BLA complementation, FRET ratio; AID 861, 2007; 200,000 tested, 0.18% active; inhibition, % at 8.4 µM; HeLa CL3-4 TLR4/MyD88 BLA complementation; in the data active means inhibition above about 25%;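 further: 0% = vehicle and 100% = reference inhibitor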
NOD2 RIPK2 PPI: NOD2-RIPK2 binding disruptors in cells, primary screen, fluorescence, CHO cells, BLA complementation. AID 624267, 2012. inhibition, % at 4.98 µM. Receptor-interacting serine/threonine-protein kinase 2 (Homo sapiens), O43353. 360,000 tested, 0.38% active. CCF4 ratio; in the data active means inhibition above about 21%;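 further: 0% = vehicle only and 100% = reference blocker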
CHOP inhibitor: inhibitors of CHOP promoter induction, primary screen, cell-based, unfolded protein response, luciferase reporter; AID 2732, 2010; 220,000 tested, 3.8% active; CHO-K1 CHOP-promoter luciferase, tunicamycin-induced, 15-18 h; inhibition, % at 10 µM;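 active means compounds that reduced the stress-induced luciferase reporter signal by more than about 70% of percent inhibition, limit read from the data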;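 further: 0% = tunicamycin plus vehicle and 100% = wells without tunicamycin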
CHOP UPR activ: activators of apoptotic CHOP UPR arm, primary screen, cell-based, CHO-CHOP luciferase reporter, luminescence, uHTS. UPR activation; percent of tunicamycin response over DMSO baseline. activation, % at 10 µM. 330,000 tested, 0.34% active. AID 449763, 2010;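 active means at 10 µM dose, activation of 40% or more, normalized to positive control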;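 further: 100% = tunicamycin at 10 µg/mL and 0% = DMSO alone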
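assay system = CHO CHOP reporter cells | amount = 500 CHO-CHOP cells per well | buffer or medium = F12 with 10% FBS | incubation = 16-18 h cell attachment, then 6 h compound exposure, 37 °C | detection = luminescence read with Steady-Glo | read-out = percent activation relative to tunicamycin control | controls = tunicamycin high control, DMSO low control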
UPR XBP1 act: activators of adaptive XBP1 UPR arm, primary screen, cell-based, CHO-XBP1 luciferase reporter, luminescence, uHTS; AID 463104, 2010; IRE1-XBP1 UPR activation; percent of tunicamycin response, DMSO as zero; 330,000 tested, 0.33% active; activation, % at 20 µM;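 active means versus positive control, 20 µM dose yields 30% or more activation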;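 further: 100% = tunicamycin at 10 µg/mL and 0% = DMSO only wells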
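Signal: luciferase luminescence; Assay system: CHO-XBP1 luciferase reporter cells; Amount: one thousand reporter cells per well; Dosing: 20 µM single concentration, DMSO 1%; Benchmarks: high control tunicamycin 10 µg/mL final, low control DMSO vehicle only; Schedule: 6 h compound exposure at 37 °C, 5% CO2; Evaluation: percent activation relative to tunicamycin reference.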
TLR9-MyD88 block: inhibitors of TLR9-MyD88 association in cells, primary screen, cell-based, CHO, BLA complementation, fluorescence; Toll-like receptor 9 (Homo sapiens) + Myeloid differentiation primary response protein …; CCF4 FRET ratio; inhibition, % at 4.98 µM; 340,000 tested, 0.21% active; AID 504734, 2011;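 active means inhibition above the mean over all tested compounds plus 3 SD, cut at about 21% in these data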;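 further: 0% = DMSO only wells and 100% = clavulanate BLA inhibitor control wells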
Target sequence (Q99836 whole entry, looked up): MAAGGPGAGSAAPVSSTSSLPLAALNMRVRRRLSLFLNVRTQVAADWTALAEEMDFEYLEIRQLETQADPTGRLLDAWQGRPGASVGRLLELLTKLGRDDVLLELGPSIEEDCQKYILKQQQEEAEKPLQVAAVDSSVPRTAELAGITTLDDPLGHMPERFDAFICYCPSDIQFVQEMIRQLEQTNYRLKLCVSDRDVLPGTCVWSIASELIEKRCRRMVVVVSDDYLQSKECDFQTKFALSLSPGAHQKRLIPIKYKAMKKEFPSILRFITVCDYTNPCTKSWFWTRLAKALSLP
Target sequence (Q9NR96 whole entry, looked up): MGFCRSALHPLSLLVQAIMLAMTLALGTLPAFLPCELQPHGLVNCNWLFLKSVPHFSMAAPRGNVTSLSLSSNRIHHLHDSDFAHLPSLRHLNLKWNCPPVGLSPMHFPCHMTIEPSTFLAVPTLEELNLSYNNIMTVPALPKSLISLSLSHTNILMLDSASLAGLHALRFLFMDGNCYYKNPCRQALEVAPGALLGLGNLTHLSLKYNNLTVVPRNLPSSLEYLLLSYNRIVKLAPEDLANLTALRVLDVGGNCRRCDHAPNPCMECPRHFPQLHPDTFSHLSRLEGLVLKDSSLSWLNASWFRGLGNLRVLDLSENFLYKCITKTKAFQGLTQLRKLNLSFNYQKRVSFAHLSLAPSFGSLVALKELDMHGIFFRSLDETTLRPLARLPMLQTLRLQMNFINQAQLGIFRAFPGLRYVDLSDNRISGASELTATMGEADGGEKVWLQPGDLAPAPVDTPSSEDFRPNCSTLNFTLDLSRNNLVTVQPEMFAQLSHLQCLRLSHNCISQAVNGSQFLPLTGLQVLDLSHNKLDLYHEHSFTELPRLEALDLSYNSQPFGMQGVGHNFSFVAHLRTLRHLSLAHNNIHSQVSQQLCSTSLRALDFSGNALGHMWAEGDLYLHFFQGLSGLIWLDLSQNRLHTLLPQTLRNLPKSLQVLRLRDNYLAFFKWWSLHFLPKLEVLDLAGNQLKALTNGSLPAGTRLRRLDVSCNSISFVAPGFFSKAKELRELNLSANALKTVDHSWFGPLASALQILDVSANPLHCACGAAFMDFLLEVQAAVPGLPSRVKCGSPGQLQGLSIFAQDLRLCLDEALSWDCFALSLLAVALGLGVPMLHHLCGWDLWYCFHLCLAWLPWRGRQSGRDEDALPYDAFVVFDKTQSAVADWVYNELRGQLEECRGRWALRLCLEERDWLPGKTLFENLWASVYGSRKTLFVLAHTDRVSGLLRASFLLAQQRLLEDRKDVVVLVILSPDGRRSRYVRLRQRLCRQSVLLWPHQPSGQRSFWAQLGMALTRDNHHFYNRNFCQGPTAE
UPR XBP1 confirm: IRE1-XBP1 UPR arm activators, confirmation, cell-based, CHO-XBP1 luciferase reporter, luminescence, single concentration | 1,000 tested, 63% active | activation, % at 20 µM | AID 485299, 2010 | shares compounds with UPR XBP1 act;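 active means reporter signal at least 30% of the positive control's activation in two or more of four replicate wells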;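 further: plate controls were DMSO negative control for no effect and tunicamycin 10 µg/mL positive control for full effect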
TLR9-MyD88 conf: TLR9-MyD88 association inhibitors, retest, confirmation, cell-based, CHO, BLA complementation, fluorescence, triplicate; inhibition, % at 4.98 µM; shares compounds with TLR9-MyD88 block; 680 tested, 51% active; CCF4 FRET ratio;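 active means mean inhibition across three repeats above about 21% taken from the earlier screen, limit read from the data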;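 further: blue over green emission ratio reports constitutive TLR9 MyD88 association via BLA complementation; 0% = DMSO vehicle wells and 100% = clavulanate BLA inhibitor wells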
BLA nonselective: beta-lactamase reporter inhibitors in CHO cells, artefact control for TLR9-MyD88 binding inhibitor project, cell-based, fluorescence. CHO-BLA cells, CCF4 FRET ratio, BLA reporter. AID 540251, 2011. 680 tested, 7% active. shares compounds with TLR9-MyD88 block. inhibition, % at 4.98 µM;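 active means mean inhibition above a 50% cutoff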;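 further: counterscreen of TLR9-MyD88 hits on CMV-driven BLA in CHO-K1 cells; 0% = DMSO alone and 100% = clavulanate blocking BLA; higher means less blue over green ratio so more BLA blockade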
TLR9 CHO tox: CHO cell viability loss – luminescence, single concentration, cytotoxicity control for TLR9-MyD88 binding inhibitor project; shares compounds with TLR9-MyD88 block; inhibition, % at 4.98 µM; AID 588336, 2011; 680 tested, 39% active; TLR9-MyD88 CHO cells cytotoxicity; in the data active means inhibition above about 11%
* = called active by the depositor; nt = no result given.

SMILES	TLR4 MyD88 comp	NOD2 RIPK2 PPI	CHOP inhibitor	CHOP UPR activ	UPR XBP1 act	TLR9-MyD88 block	UPR XBP1 confirm	others
O=C(N/N=C/C(Br)=C\c1ccccc1)c1n[nH]c2c1CCC2	-3	19	nt	5	35*	7	36*
CCc1cc2c(N=Nc3c(O)[nH]c4ccccc34)ncnc2s1	5	2	52	16	35*	2	4
CCCCCCn1cc(CN2CC(N3CCN(CCN(C)C)CC3)CS2(=O)=O)nn1 (configuration not stated)	nt	-7	nt	nt	nt	nt	nt
OCCN1CCN(CC(O)COc2ccc(C34CC5CC(CC(C5)C3)C4)cc2)CC1 (configuration not stated)	-4	5	15	7	28	22*	nt	TLR9-MyD88 conf=5;BLA nonselective=5;TLR9 CHO tox=40*
O=c1cc(CN2CCN(c3ccccc3)CC2)c2cc(O)c(-c3ccccc3)cc2o1	2	-3	-22	16	60*	-6	113*
COc1ccccc1Cn1c(=O)oc2ccc(C)cc21	nt	-3	nt	3	-3	4	nt
CC(C)CN1C(=O)CSCC1(C)C(=O)NCc1ccccc1 (configuration not stated)	nt	-5	nt	nt	nt	nt	nt
c1ccc(CNc2nc(NCc3ccccc3)c3ccccc3n2)cc1	nt	1	33	24	59*	-10	30
O=C1NC(=Nc2ccc(O)cc2)S/C1=C\C=C\c1ccco1	nt	5	-9	4	31*	4	4
COc1ccccc1CN1C(=O)C(Cc2ccccc2)ON=C1c1ncccc1C (configuration not stated)	nt	14	nt	nt	nt	nt	nt
COC(=O)CSc1nc(N)c2c3c(sc2n1)C(c1ccccc1)SC(c1ccccc1)C3 (configuration not stated)	-1	15	-80	-7	38*	26*	14	TLR9-MyD88 conf=-4;BLA nonselective=-1;TLR9 CHO tox=1
CCOc1ccc(C(=O)Nc2cc(C)c3c(=O)oc4ccccc4c3n2)cc1	9	-6	-4	0	52*	0	2
CCOC(=O)N(C)c1c(CC)nc2c(OCc3ccc(C(F)(F)F)cc3)cccn12	nt	-1	nt	nt	nt	nt	nt
CCCCOc1ccccc1NC(=O)Cn1c(-c2nonc2N)nc2ccccc21	-6	5	nt	10	101*	-16	82*
COc1cc([C@@H]2c3cc4c(cc3[C@@H](O)[C@H]3COC(=O)[C@H]23)OCO4)cc(OC)c1O[Si](C)(C)C(C)(C)C	nt	5	87*	1	58*	6	48*
Nc1nc2ccccc2cc1C(=O)NCc1cccs1	nt	-9	nt	nt	nt	nt	nt
Cc1ccc(CN2CCC[C@]3(N[C@H](c4ccccc4)[C@@H]4C(=O)N(C)C(=O)[C@@H]43)C2=O)cc1	nt	-2	nt	nt	nt	-2	nt
CC(C)NC(=O)c1cc(-c2ccco2)nn1-c1ccc(Cl)cc1	-6	-10	nt	1	-1	1	nt
COc1ccccc1CCNC(=O)C1CCN(c2nnc(C)c3c(C)n(-c4ccc(C)cc4)nc23)CC1	nt	5	nt	5	114*	2	139*
COC(=O)[C@]12CCCCC=C1N(Cc1ccco1)C(=O)[C@H](CC(=O)N1CCN(C(=O)C3CC3)CC1)C2	nt	-7	nt	nt	nt	nt	nt
CC(C)N=C(NS(=O)(=O)c1ccccc1)C(Cl)(Cl)Cl	-3	0	70	6	45*	6	75*
COc1ccc(N(C(=O)c2cnccn2)C(C(=O)NC2CCCCC2)c2ccc(Cl)cc2)cc1 (configuration not stated)	3	-4	nt	2	3	3	nt
NS(=O)(=O)c1ccc(NC(=O)COC(=O)c2cn(-c3ccccc3)nc2-c2ccc(F)cc2)cc1	-5	-9	78*	3	68*	5	89*
C[C@H](CO)N1C[C@H](C)[C@@H](CN(C)S(=O)(=O)c2ccc(C#N)cc2)OCc2cnnn2CCCC1=O	nt	-10	nt	nt	nt	-1	nt
Cc1cc(-c2cc(NC=O)c3ncc(-c4cccc(C(=O)NCCN(C)C)c4)n3c2)cc(C)c1O	nt	13	nt	nt	nt	nt	nt
SMILES	TLR4 MyD88 comp	NOD2 RIPK2 PPI	CHOP inhibitor	CHOP UPR activ	UPR XBP1 act	TLR9-MyD88 block	UPR XBP1 confirm	others
CC1=C(C(=O)N(C)C)CC(CC(=O)NCCCCc2ccccc2)C(=O)N1CCCN1CCCC1=O (configuration not stated)	nt	1	nt	nt	nt	7	nt
CNC(=S)Nc1cc(C(F)(F)F)ccc1Cl	-2	1	-5	-2	-2	4	nt
Cc1ccc(CNc2nc3cc(-c4ccccc4)sc3c(=O)n2C)c(C)c1	nt	8	nt	nt	nt	nt	nt
CCOC(=O)CNC(=O)N(C)[C@H]1C[C@H]2c3[nH]c4ccccc4c3CCN2C(=O)[C@H]1[C@H](C)O	nt	-8	nt	nt	nt	nt	nt
O=C(NCCC1=CCCCC1)C(=O)NCC(c1ccco1)N1CCN(c2ccc(F)cc2)CC1 (configuration not stated)	-6	1	88*	2	31*	3	56*
CC1C(=O)N(Cc2cn(CCC3OCCO3)nn2)CCS(=O)(=O)N1Cc1ccc(-c2ccc(Cl)c(Cl)c2)cc1 (configuration not stated)	nt	2	nt	nt	nt	-5	nt
Cc1ccc(-c2cc(C(F)F)nc3sc4c(=O)[nH]cnc4c23)cc1	nt	-6	nt	26	44*	0	19
CCNC(=O)[C@H]1O[C@@H](n2cnc3c(N)nc(NCCc4ccc(CCC(=O)O)cc4)nc32)C(O)[C@H]1O (some centres not stated)	nt	nt	-16	nt	nt	nt	nt
